Source: ChEMBL document CHEMBL1141424, “Antitubercular dihydroagarofuranoid sesquiterpenes from the roots of Microtropis fokienensis” (2007)
In brackets after ≈: the same amount, converted by molar mass.

Test system: Mycobacterium tuberculosis
Experiment: Antitubercular activity against Mycobacterium tuberculosis 90-221387
Type: functional
Outline: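 Agar proportion method on Middlebrook 7H10 with OADC, clinical susceptible isolate 90-221387. Compound serially diluted into agar at 50-56 °C, final 100 to 0.8 µg/mL, in quadrant plates. Inoculum in 7H9 broth adjusted to McFarland no. 1, then 10-2 dilution, spotted on each quadrant. Incubated 35 °C, 10% CO2, 2 weeks. MIC read; ethambutol positive control; means of 3 or 4 replicates.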

Compound | MIC
CC(=O)O[C@H]1CC[C@@H](C)[C@]23OC(C)(C)[C@H](C[C@H](OC(=O)c4ccccc4)[C@]12COC(=O)c1ccccc1)[C@H]3OC(=O)c1ccccc1 | 78.1 µM (≈ 50 µg/mL)
CC(=O)O[C@H]1C[C@@H](C)[C@]23OC(C)(C)[C@H](C[C@H](OC(=O)c4ccccc4)[C@]2(COC(=O)c2ccccc2)[C@H]1OC(C)=O)[C@H]3OC(=O)c1ccccc1 | 96 µM (≈ 67.1 µg/mL)
CC(=O)O[C@H]1CC[C@@H](C)[C@@]23C[C@@H](C[C@H](OC(=O)c4ccccc4)[C@]12C)C(C)(C)O3 | 26 µM (≈ 10.4 µg/mL)
CC(=O)O[C@H]1[C@@H](O)C[C@@H](C)[C@]23OC(C)(C)[C@H](C[C@H](OC(=O)c4ccccc4)[C@]12COC(=O)c1ccccc1)[C@H]3OC(=O)c1ccccc1 | 19.5 µM (≈ 12.8 µg/mL)
CC(=O)O[C@H]1C[C@@H](C)[C@]23OC(C)(C)[C@H](C[C@H](OC(=O)c4ccccc4)[C@]2(COC(=O)c2ccccc2)[C@H]1O)[C@H]3OC(=O)c1ccccc1 | 15.8 µM (≈ 10.4 µg/mL)
O=Cc1ccc(O)cc1 [4-HYDROXYBENZALDEHYDE] | > 400 µM
CC[C@H](CC[C@@H](C)[C@H]1CC[C@H]2[C@@H]3CC=C4CC(=O)CC[C@]4(C)[C@H]3CC[C@]12C)C(C)C [BETA-SITOSTENONE] | > 400 µM
CC[C@H](CC[C@@H](C)[C@H]1CC[C@H]2[C@@H]3CC=C4C[C@@H](O)CC[C@]4(C)[C@H]3CC[C@]12C)C(C)C [BETA-SITOSTEROL] | > 400 µM
CC[C@@H](CO)NCCN[C@@H](CC)CO [ETHAMBUTOL] | 30.6 µM (≈ 6.25 µg/mL)
O=Cc1cc(Cc2ccc(O)cc2)ccc1O [FORKIENIN] | 276 µM (≈ 63 µg/mL)
CC(=O)O[C@H]1C[C@@H](C)[C@]23OC(C)(C)[C@H](C[C@H](OC(=O)c4ccccc4)[C@]2(COC(=O)c2ccccc2)[C@H]1OC(C)=O)[C@H]3OC(C)=O [MUTANGIN] | 51.8 µM (≈ 33 µg/mL)
CC(=O)O[C@H]1[C@@H](OC(=O)c2ccccc2)C[C@@H](C)[C@]23OC(C)(C)[C@H](C[C@H](OC(=O)c4ccccc4)[C@]12C)[C@H]3OC(=O)c1ccccc1 [ORBICULIN G] | 14.6 µM (≈ 9.35 µg/mL)
O=C(O)c1ccc(O)cc1 [PARABEN] | 362 µM (≈ 50 µg/mL)
COc1cc(C(=O)O)cc(OC)c1O [SYRINGIC ACID] | 318 µM (≈ 63 µg/mL)
COc1cc(C(=O)O)ccc1O [VANILLIC ACID] | 375 µM (≈ 63.1 µg/mL)
